Experimental data as given in ChEMBL document CHEMBL3352407, “Griseorhodins D-F, neuroactive intermediates and end products of post-PKS tailoring modification in Griseorhodin biosynthesis” (J Nat Prod, 2014).
Activity calls are given as the source filed them. The calls are words filed in the database; no cut-off is given here.

System: DRG neuron
Experiment: Increase in Ca2+ uptake in mouse DRG neurons at 20 ug/ml by Fura-2 dye-based fluorescence microscopy
Assay type: functional
Procedure, shortened: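 Mouse DRG cells plated in medium with additives and loaded with the Ca2+ dye Fura-2 AM. Compound applied directly at 20 μg/mL. Read-out is the fraction of cells showing a rise in Ca2+ concentration.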

Cc1cc2cc(CCC(=O)O)c(O)c(O)c2c(=O)o1
Activity: Active
